Experimental data: paper PMC8829933 (ACS Omega, 2022)

How the values were obtained:
HIV-1 IN (WT) = HIV-1 IN (WT) (Human immunodeficiency virus type 1 group M subtype B, UniProt P12497); experiment: HTRF-based integration assay of IN catalytic activity; assay type: biochemical
In short: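 Full-length HIV-1 IN and LEDGF/p75 cofactor (6xHis- and Flag-tagged, expressed in E. coli BL21(DE3)) catalyse integration of donor viral DNA, 5′-Cy5-labelled, into acceptor target DNA, 5′-biotinylated and bound by streptavidin-europium. The integration product is read as time-resolved FRET between the two fluorophores, with test compound present.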

HIV-1 IN G140S/Q148H = HIV-1 IN G140S/Q148H (Human immunodeficiency virus type 1 group M subtype B, UniProt P12497, G1287S/Q1295H); experiment: HTRF-based integration assay against drug-resistant IN; assay type: biochemical
HIV-1 IN A128T = HIV-1 IN A128T (Human immunodeficiency virus type 1 group M subtype B, UniProt P12497, A1275T); experiment: as above; assay type: biochemical
HIV-1 IN H171T = HIV-1 IN H171T (Human immunodeficiency virus type 1 group M subtype B, UniProt P12497, H1318T); experiment: as above; assay type: biochemical
HIV-1 = conditions: reported in the literature; ref [30],[41],[58],[60]−[69]; cited from earlier work

| SMILES | IC50 (HIV-1 IN (WT); IC50, inhibitory activity against IN, Table 2, WT IN) | fold higher potency than compound 12 (HIV-1 IN (WT); IN catalytic activity in vitro, relative to 12) | IC50 (HIV-1 IN G140S/Q148H) | IC50 (HIV-1 IN A128T) | IC50 (HIV-1 IN H171T) | selectivity against HIV-1 (therapeutic index) (HIV-1) |
| --- | --- | --- | --- | --- | --- | --- |
| CC(C)(C)OC(=O)N1CCC(C(=O)N[C@@H](Cc2ccc3ccccc3c2)C(=O)O)(c2ccccc2)CC1 [Compound 14e] | 90.4 ± 4.72 µM | fourfold | 103 ± 3.12 µM | 86.8 ± 2.98 µM | 114 ± 9.79 µM |  |
| Cc1nc2c(c(C)c(C)n2Cc2cnn(C)c2)c(-c2ccc(Cl)cc2)c1[C@H](OC(C)(C)C)C(=O)O [STP0404] |  |  |  |  |  | > 24,000 |
